Where “and” joins values, the source holds several entries; their conditions need not be identical. Equal values may be shown once. Entries after “also recorded” stand apart in the source; their conditions may differ.
What was measured:
[1] = tested on: RS4;11 acute leukemia cell line; assay: Cell growth inhibition; type: cell-based, human; conditions: comparator 23
[2] = tested on: MOLM-13 acute leukemia cell line; assay: Cell growth inhibition; type: cell-based, human; conditions: MOLM13; comparator 23
[3] = tested on: BRD2, BRD3, and BRD4 proteins; assay: Western blotting of BET protein levels in RS4; type: cell-based, human
[4] = tested on: MOLM-13 cell line; assay: Apoptosis induction by flow cytometry; type: cell-based, human; conditions: MOLM-13, 24 h treatment
Summary of the method: (§1)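 RS4;11 or MOLM-13 cells were grown in RPMI 1640 with 10% FBS and 1% penicillin–streptomycin at 37 °C, 5% CO₂, and used within three months of thawing. Cells were treated with the test compound at the indicated concentrations for 24 h. They were then stained with annexin V and propidium iodide and analysed by flow cytometry.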

[5] = tested on: BRD2, BRD3, and BRD4; assay: FP-based competitive binding assays, BET proteins overall; conditions: binding to BRD2, BRD3, BRD4; comparator 1 or 2
[6] = tested on: c-Myc; assay: Western blotting of c-Myc level in RS4; type: cell-based, human; conditions: for Concentration effectively down-regulating the level of c-Myc: RS4;11 cells, 24 h treatment, Western blot
Summary of the method: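 RS4;11 cells (2 × 10⁶/well) were exposed for 24 h to the test compound at the indicated concentrations. Cells were lysed in RIPA buffer with protease inhibitors. Lysate (20 μg per lane) was separated by SDS–PAGE, transferred to PVDF, and immunoblotted for c-Myc, with GAPDH as the loading control.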

[7] = tested on: RS4;11 cell line; assay: Cell cycle arrest by flow cytometry; type: cell-based, human; conditions: RS4;11, 24 h
Summary of the method: (§2)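 Cell cycle was read by propidium iodide staining and flow cytometry after 24 h exposure to the test compound at the indicated concentrations. RS4;11 or MOLM-13 cells were cultured in RPMI 1640 with 10% FBS and 1% penicillin–streptomycin at 37 °C, 5% CO₂, and used within three months of thawing.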

[8] = tested on: RS4;11 cell line; assay: Apoptosis induction by flow cytometry; type: cell-based, human; conditions: RS4;11, 24 h treatment
Summary of the method: as §1

[9] = tested on: MOLM-13 cell line; assay: Cell cycle arrest by flow cytometry; type: cell-based, human; conditions: MOLM-13, 24 h
Summary of the method: as §2

[10] = target: BRD4 (Homo sapiens, UniProt O60885); assay: Western blotting of BRD4 protein level in RS4; type: cell-based; conditions: RS4;11 cells
Summary of the method: (§3)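 RS4;11 cells (2 × 10⁶/well) were treated with the test compound at the indicated concentrations for 3 h or 24 h. Cells were lysed in RIPA buffer with protease inhibitors. Lysate (20 μg per lane) was separated by SDS–PAGE, blotted onto PVDF, and probed with BRD2, BRD3 and BRD4 antibodies, with GAPDH as the loading control.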

[11] = Animal weight and signs of toxicity in RS4; type: in vivo; conditions: mice bearing RS4;11 xenografts, 5 mg/kg intravenously, three times a week for 3 weeks
Summary of the method: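 Subcutaneous dorsal xenografts in SCID mice: 5 × 10⁶ RS4;11 cells in 50% Matrigel, one tumor per mouse. Mice randomised to treatment or vehicle groups at ~100 mm³. Dosing was intravenous every other day. Toxicity signs checked daily. Body weight recorded 2–3 times per week during treatment and at least weekly afterwards.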

[12] = tested on: BRD2, BRD3, and BRD4 proteins; assay: Pharmacodynamic Western blotting of BET proteins in RS4; type: in vivo, SCID mice; conditions: single intravenous dose, 5 mg/kg
Summary of the method: (§4)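 SCID mice bearing RS4;11 xenografts were given one 5 mg/kg IV dose of the test compound and killed at 1, 3, 6 or 24 h; vehicle-treated mice were killed at 6 h. Two mice were used per time point, with one or two tumours each. Lysates were run on 4–20% gels and immunoblotted on PVDF for BRD2–4, c-Myc, PARP and caspase-3. Actin was the loading control, with ECL detection.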

[13] = Drug concentration in plasma; type: in vivo, SCID mice
Summary of the method: (§5)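 Female SCID C.B-17 mice bearing RS4;11 tumours received a single 5 mg/kg IV dose in 20% PEG 400, 6% Cremophor EL and 74% PBS. Mice were killed at 1, 3, 6 and 24 h (two mice per time point, three tumours per time point). Plasma came from blood spun at 15 000 rpm for 10 min; tumours were frozen and ground in liquid nitrogen. Samples were kept at −80 °C and assayed by LC–MS/MS on a C18 column.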

[14] = In vitro metabolite identification in mouse liver microsomes; type: in vitro ADME; conditions: 10 μM, MLM with β-NADPH, 37 °C, 20 and 40 min
Summary of the method: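 Incubation was quenched with a 3-fold volume of ice-cold acetonitrile, then centrifuged at 15 000 rpm for 10 min; supernatant stored at −80 °C. Negative controls omitted NADPH or used boiled microsomes. Metabolites were identified by tandem mass spectrometry, starting from the parent's product ion spectrum to establish fragmentation.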

[15] = tested on: triple-negative human breast cancer; conditions: in vitro and in vivo ref 32; cited from earlier work
[16] = target: BRD2 (Homo sapiens, UniProt P25440); assay: Western blotting of BRD2 protein level in RS4; type: cell-based; conditions: RS4;11 cells, Western blot
BRD2, sequence (P25440 whole entry): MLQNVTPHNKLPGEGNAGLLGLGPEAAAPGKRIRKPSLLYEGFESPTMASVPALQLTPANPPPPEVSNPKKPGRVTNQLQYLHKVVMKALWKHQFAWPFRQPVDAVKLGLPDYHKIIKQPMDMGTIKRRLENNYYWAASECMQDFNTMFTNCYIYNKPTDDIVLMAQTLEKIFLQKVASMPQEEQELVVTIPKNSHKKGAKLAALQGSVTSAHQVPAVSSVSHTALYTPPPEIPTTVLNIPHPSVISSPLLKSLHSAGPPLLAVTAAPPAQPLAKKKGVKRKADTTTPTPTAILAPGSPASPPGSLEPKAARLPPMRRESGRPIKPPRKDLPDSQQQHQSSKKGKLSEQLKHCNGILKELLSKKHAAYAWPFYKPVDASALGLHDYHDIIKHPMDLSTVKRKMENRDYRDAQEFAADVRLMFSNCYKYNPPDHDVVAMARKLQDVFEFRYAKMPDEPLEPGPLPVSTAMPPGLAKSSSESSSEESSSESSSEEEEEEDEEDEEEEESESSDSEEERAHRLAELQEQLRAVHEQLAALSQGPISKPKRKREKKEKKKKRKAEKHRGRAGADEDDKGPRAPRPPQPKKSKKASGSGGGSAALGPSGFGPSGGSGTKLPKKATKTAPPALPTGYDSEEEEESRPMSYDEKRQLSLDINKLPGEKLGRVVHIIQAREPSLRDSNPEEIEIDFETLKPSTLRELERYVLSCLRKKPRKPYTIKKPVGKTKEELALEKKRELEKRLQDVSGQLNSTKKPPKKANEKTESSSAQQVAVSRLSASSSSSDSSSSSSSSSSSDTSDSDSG
Summary of the method: as §3

[17] = tested on: c-Myc; assay: Pharmacodynamic Western blotting of c-Myc in RS4; type: in vivo, SCID mice; conditions: single intravenous dose, 5 mg/kg
Summary of the method: as §4

[18] = target: BRD3 (Homo sapiens, UniProt Q15059); assay: Western blotting of BRD3 protein level in RS4; type: cell-based; conditions: RS4;11 cells, Western blot
BRD3, sequence (Q15059 whole entry): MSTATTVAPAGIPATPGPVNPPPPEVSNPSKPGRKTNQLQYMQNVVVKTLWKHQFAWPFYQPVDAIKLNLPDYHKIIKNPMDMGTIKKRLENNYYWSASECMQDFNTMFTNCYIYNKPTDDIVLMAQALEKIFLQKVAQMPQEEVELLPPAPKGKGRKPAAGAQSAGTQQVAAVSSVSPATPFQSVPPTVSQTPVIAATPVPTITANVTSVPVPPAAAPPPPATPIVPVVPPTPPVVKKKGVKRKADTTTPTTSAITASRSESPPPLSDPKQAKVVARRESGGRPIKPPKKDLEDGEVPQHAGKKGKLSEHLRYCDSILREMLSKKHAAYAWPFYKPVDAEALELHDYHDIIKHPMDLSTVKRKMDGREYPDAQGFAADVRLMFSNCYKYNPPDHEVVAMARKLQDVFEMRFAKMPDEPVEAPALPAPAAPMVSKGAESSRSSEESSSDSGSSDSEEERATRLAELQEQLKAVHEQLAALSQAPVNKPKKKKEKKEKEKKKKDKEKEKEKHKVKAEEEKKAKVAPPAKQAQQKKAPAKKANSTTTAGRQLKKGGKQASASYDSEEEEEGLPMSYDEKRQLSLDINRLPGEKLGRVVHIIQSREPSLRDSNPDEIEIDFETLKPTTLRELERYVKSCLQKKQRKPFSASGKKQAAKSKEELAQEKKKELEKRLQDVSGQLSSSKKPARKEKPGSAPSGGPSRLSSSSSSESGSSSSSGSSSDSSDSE
Summary of the method: as §3

[19] = tested on: PARP and caspase-3; assay: Pharmacodynamic Western blotting of PARP and caspase-3 cleavage in RS4; type: in vivo, SCID mice; conditions: single intravenous dose, 5 mg/kg
Summary of the method: as §4

[20] = Drug concentration in RS4; type: in vivo, SCID mice
Summary of the method: as §5

[21] = tested on: RS4;11 xenograft tumors; assay: Antitumor efficacy in RS4; type: in vivo; conditions: mice, 5 mg/kg intravenously
Summary of the method: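 Human RS4;11 leukaemia cells (5 × 10⁶, in 50% Matrigel) were injected subcutaneously on the dorsal side of SCID mice, one tumour per mouse. At ∼100 mm³, mice were randomised to treatment or vehicle groups. The test compound was given at 5 mg/kg IV every other day, three times a week, for 3 weeks. Tumours were measured by calipers 2–3 times weekly (V = LW²/2). Body weight and toxicity signs were monitored.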

[22] = tested on: acute leukemia model; conditions: acute leukemia model in mice ref 23; cited from earlier work
[23] = RS4;11 cells, 3 h treatment, Western blot
[24] = 1 h after single 5 mg/kg intravenous dose
[25] = 3 h after single 5 mg/kg intravenous dose
[26] = 6 h after single 5 mg/kg intravenous dose

Compound: COc1cc2c(cc1-c1c(C)noc1C)[nH]c1nc(C(=O)NCCCCCc3cccc4c3CN(C3CCC(=O)NC3=O)C4=O)ncc12 (stereo not shown) [Compound 27, 7-(3,5-Dimethylisoxazol-4-yl)-N-(5-(2-(2,6-dioxopiperidin-3-yl)-1-oxoisoindolin-4-yl)pentyl)-6-methoxy-9H-pyrimido[4,5-b]indole-2-carboxamide]
- times less potent than 23 in cell growth inhibition [1]: > 10 000 times
- times less potent than 23 in cell growth inhibition [2]: > 400 times

Compound: CCn1nc(C2CC2)cc1Nc1nc(C(=O)NC)nc2[nH]c3cc(-c4c(C)noc4C)c(OC)cc3c12 [Compound 8, 4-((3-Cyclopropyl-1-ethyl-1H-pyrazol-5-yl)amino)-7-(3,5-dimethylisoxazol-4-yl)-6-methoxy-N-methyl-9H-pyrimido[4,5-b]indole-2-carboxamide]
- Effect of pretreatment on degradation of BRD2, BRD3, and BRD4 induced by 23 ([3]; RS4;11 cells, 2 h pretreatment, then 3 h treatment with 23 at 1 nM): effectively blocks
- Effect on the level of BRD2–4 proteins ([3]; RS4;11 cells, 3 h, at both 100 and 300 nM): fails to decrease
- Effect on the level of BRD2–4 proteins ([3]; RS4;11 cells, 24 h, all concentrations tested (30–1000 nM)): no effect
- Concentration inducing robust apoptosis [4]: > 300 nM
- times more potent than 1 or 2 in binding [5]: > 10 times
- Concentration effectively down-regulating the level of c-Myc [6]: 300 to 1000 nM
- Concentration effective in inducing cell cycle arrest [7]: 30 nM
- Concentration inducing robust apoptosis [8]: > 300 nM
- Concentration effective in inducing cell cycle arrest [9]: 30 to 100 nM

Compound: CCn1nc(C2CC2)cc1Nc1nc(C(=O)NCCCCCc2cccc3c2CN(C2CCC(=O)NC2=O)C3=O)nc2[nH]c3cc(-c4c(C)noc4C)c(OC)cc3c12 (stereo not shown) [Compound 23, 4-((3-Cyclopropyl-1-ethyl-1H-pyrazol-5-yl)amino)-7-(3,5-dimethylisoxazol-4-yl)-N-(5-(2-(2,6-dioxopiperidin-3-yl)-1-oxoisoindolin-4-yl)pentyl)-6-methoxy-9H-pyrimido[4,5-b]indole-2-carboxamide]
- Lowest concentrations effective in decreasing the level of BRD2, BRD3, and BRD4 proteins [3, 23]: 0.1 to 0.3 nM
- Concentrations inducing degradation of BRD2, BRD3, and BRD4 proteins ([3]; RS4;11 leukemia cells): 30 to 100 pM
- Concentration inducing robust apoptosis [4]: 3 to 10 nM
- Lowest concentration effective in decreasing the level of BRD4 protein ([10]; 3 h treatment, Western blot): 0.3 nM
- Lowest concentration degrading BRD4 protein ([10]; 24 h treatment): 30 pM
- Lowest concentration effectively reducing the level of BRD4 protein ([10]; 24 h treatment, Western blot): 0.03 nM
- Animal weight loss or signs of toxicity [11]: no animal weight loss or other signs of toxicity; also recorded: minimal body weight change; also recorded: no signs of toxicity
- Duration of reduction of BRD2, BRD3, and BRD4 proteins in tumor tissue [12]: > 24 h
- Onset of reduction of BRD2, BRD3, and BRD4 proteins in tumor tissue [12]: 1 h
- concn in plasma, individual mice [13, 24]: 362 ng/mL
- concn in plasma, individual mice [13, 25]: 76.1 ng/mL
- concn in plasma, individual mice [13, 26]: 7.4 ng/mL
- times more potent than 8 in down-regulation of c-Myc protein ([6]; RS4;11 cell line, comparator 8): > 1000 times
- Concentration effectively down-regulating the level of c-Myc [6]: 0.1 nM
- Major metabolite in mouse liver microsomes [14]: mono- or dihydroxylated product occurring in the alkyl chain in the linker
- Activity against triple-negative human breast cancer [15]: very potent and efficacious
- Lowest concentration effective in decreasing the level of BRD2 protein ([16]; 3 h treatment): 0.3 nM
- Lowest concentration effectively reducing the level of BRD2 protein ([16]; 24 h treatment): 0.1 nM
- Concentration effective in inducing cell cycle arrest [7]: 0.3 nM
- Duration of c-Myc down-regulation in tumor tissue [17]: at least 6 h
- Concentration inducing robust apoptosis [8]: 3 to 10 nM
- Lowest concentration effective in decreasing the level of BRD3 protein ([18]; 3 h treatment): 0.1 nM
- Lowest concentration effectively reducing the level of BRD3 protein ([18]; 24 h treatment): 0.1 nM
- Onset of cleavage of PARP and caspase-3 in tumor tissue [19]: 3 h
- Time of peak cleavage of PARP and caspase-3 in tumor tissue [19]: 6 h
- concn in tumor, individual tumor [20, 24]: 123 ng/g and 240.5 ng/g
- concn in tumor, individual tumor [20, 25]: 89 ng/g and 120.5 ng/g
- concn in tumor, individual tumor [20, 26]: 31.9 ng/g
- Concentration effective in inducing cell cycle arrest [9]: 1 to 3 nM
- Antitumor activity against RS4;11 xenograft tumors [21]: rapid tumor regression

Compound: Cc1sc2c(c1C)C(c1ccc(Cl)cc1)=N[C@@H](CC(=O)NCCCCNC(=O)COc1cccc3c1C(=O)N(C1CCC(=O)NC1=O)C3=O)c1nnc(C)n1-2 (stereo partly shown) [Compound 4, dBET1, reference compound]
- Effect on the level of BRD2, BRD3, and BRD4 proteins [3, 23]: effectively decrease
- Inhibition of tumor growth in vivo compared with 1 [22]: more effective
